The results in this text go back to ChEMBL document CHEMBL1137229, “Structural characterization and pharmacology of a potent (Cys101-Cys119, Cys110-Cys117) bicyclic agouti-related protein (AGRP) melanocortin receptor antagonist” (J Med Chem, 2004).

Test [1] addresses T1, Melanocortin receptor 4 (Mus musculus, UniProt P56450). The test can be described thus: Displacement of [125I]-hAGRP(87-132) from mouse Melanocortin 4 Receptor. Put shortly: (§1)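 Whole HEK-293 cells stably expressing mouse receptor, plated a day before at 0.1–0.3 × 10^6 cells/well. Chloramine-T-iodinated [125I]hAGRP(87–132) at 100000 cpm/well displaced by ligand. Nonspecific binding defined with 10^-6 M hAGRP(87–132). IC50 from nonlinear least-squares fit, or percent specific binding displaced at 10 μM. Duplicate points, at least two independent experiments, SD reported.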

The target in test [2] is Melanocyte-stimulating hormone receptor (Mus musculus, UniProt Q01727). The test can be described thus: Agonistic activity against mouse Melanocortin 1 Receptor. It is filed as functional. In a few lines: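 HEK-293 cells stably expressing the receptor (G418 selection), transiently transfected with a CRE/β-galactosidase reporter. Lysates read with ONPG at OD405 and normalized to protein content and forskolin (10^-4 M) response. EC50 from nonlinear least-squares fit, at least three independent experiments.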
Sequence of Melanocyte-stimulating hormone receptor (Q01727 whole entry): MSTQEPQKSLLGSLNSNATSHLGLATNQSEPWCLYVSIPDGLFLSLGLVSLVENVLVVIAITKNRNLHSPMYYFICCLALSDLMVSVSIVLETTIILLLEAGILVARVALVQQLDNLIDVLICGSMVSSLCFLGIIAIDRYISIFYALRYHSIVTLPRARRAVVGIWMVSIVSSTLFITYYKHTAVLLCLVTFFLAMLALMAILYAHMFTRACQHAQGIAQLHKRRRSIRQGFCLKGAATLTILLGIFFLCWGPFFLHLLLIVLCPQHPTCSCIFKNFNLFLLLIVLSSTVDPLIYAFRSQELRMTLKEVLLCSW

Test [3] deals with T1, Melanocortin receptor 4. The test can be described thus: Antagonistic activity against mouse Melanocortin 4 Receptor. Type of test: functional. The following applies: read-out: pA2 (converted). Put shortly:
(§2)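 Same HEK-293 CRE/β-galactosidase cAMP reporter system as the agonist assay, with a 6 h stimulation in IBMX-containing medium and normalization to protein and forskolin. Antagonism measured as the dose-dependent shift of the MTII agonist response, ligand up to 10 μM. pA2 derived by Schild analysis. Mean ± SEM of at least three independent experiments.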

For test [4], the target named is T2, Melanocortin receptor 3 (Mus musculus, UniProt P33033). The test can be described thus: Antagonistic activity against mouse Melanocortin 3 Receptor. Type of test: functional. The settings on record: read-out: pA2 (converted). In a few lines: as §2
T2 sequence (P33033 whole entry): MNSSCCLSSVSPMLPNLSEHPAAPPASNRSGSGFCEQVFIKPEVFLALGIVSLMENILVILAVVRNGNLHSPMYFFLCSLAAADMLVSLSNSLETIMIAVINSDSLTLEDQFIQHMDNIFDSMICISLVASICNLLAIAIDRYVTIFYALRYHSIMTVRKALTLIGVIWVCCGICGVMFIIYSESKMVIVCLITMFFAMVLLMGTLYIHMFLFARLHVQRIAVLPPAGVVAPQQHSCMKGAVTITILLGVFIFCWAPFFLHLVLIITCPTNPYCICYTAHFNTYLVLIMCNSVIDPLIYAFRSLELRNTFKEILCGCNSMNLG
The target in test [5] is T2, Melanocortin receptor 3. The test can be described thus: Displacement of [125I]-hAGRP(87-132) from mouse Melanocortin 3 Receptor. Put shortly:
as §1
(In a radioligand displacement assay an active substance lowers the binding of a labelled ligand.)

SMILES strings stand for the structures. Bridge positions count the residues as written; N and C are the ends. Peptide text beside a SMILES is read from it.

T1 sequence (P56450 whole entry): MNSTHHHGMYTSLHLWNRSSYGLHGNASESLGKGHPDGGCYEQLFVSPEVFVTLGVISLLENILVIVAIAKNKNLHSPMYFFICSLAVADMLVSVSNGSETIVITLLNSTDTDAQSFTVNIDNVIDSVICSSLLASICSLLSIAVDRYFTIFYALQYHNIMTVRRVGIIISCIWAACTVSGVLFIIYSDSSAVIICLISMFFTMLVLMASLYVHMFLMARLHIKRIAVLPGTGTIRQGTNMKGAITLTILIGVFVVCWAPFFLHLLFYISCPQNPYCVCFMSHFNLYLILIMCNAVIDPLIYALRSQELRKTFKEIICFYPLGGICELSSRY

In general, IC50 refers to the concentration that gives 50% inhibition. Higher therefore signals a need for much substance. A word on the EC50: it is the midpoint of the concentration-response curve. A low value points to an effect from little substance. Compound `CC[C@@H]1NC(=O)[C@H]([C@@H](C)O)NC(=O)[C@H](C)NC(=O)[C@H](CC)NC(=O)[C@@H]2CCCN2C(=O)[C@H](CC(=O)O)NC(=O)[C@H](CC)NC(=O)[C@@H](N)CSSC[C@@H](C(=O)N[C@@H](CCCN=C(N)N)C(=O)N[C@@H](CCCCN)C(=O)N[C@@H](CC(C)C)C(=O)O)NC(=O)[C@H](Cc2ccc(O)cc2)NC(=O)[C@@H]2CSSC[C@H](NC(=O)[C@H](Cc3ccc(O)cc3)NC1=O)C(=O)N[C@@H](CCCN=C(N)N)C(=O)N[C@@H](Cc1ccccc1)C(=O)N[C@@H](Cc1ccccc1)C(=O)N[C@@H](CC(N)=O)C(=O)N[C@@H](C)C(=O)N[C@@H](Cc1ccccc1)C(=O)N2` displayed an IC50 at Melanocortin receptor 4 [1] of 10 nM. In test [2], the EC50 was 1460 nM. Moreover, the Kb at Melanocortin receptor 4 [3] is 31.6 nM.

`CC[C@@H]1NC(=O)[C@H](N)CSSC[C@@H](C(=O)N[C@@H](CCCN=C(N)N)C(=O)N[C@@H](CCCCN)C(=O)N[C@@H](CC(C)C)C(=O)O)NC(=O)[C@H](Cc2ccc(O)cc2)NC(=O)[C@H]2CSSC[C@H](NC(=O)[C@@H](Cc3ccc(O)cc3)NC(=O)[C@H](CC)NC(=O)[C@H]([C@@H](C)O)NC(=O)[C@@H](C)NC(=O)[C@H](CC)NC(=O)[C@@H]3CCCN3C(=O)[C@@H](CC(=O)O)NC1=O)C(=O)N[C@H](CCCN=C(N)N)C(=O)N[C@@H](Cc1ccccc1)C(=O)N[C@H](Cc1ccccc1)C(=O)N[C@@H](CC(N)=O)C(=O)N[C@H](C)C(=O)N[C@@H](Cc1ccccc1)C(=O)N2`: the Kb on Melanocortin receptor 3 [4] is 158 nM. This compound yielded an IC50 on Melanocortin receptor 3 [5] of 140 nM.

For `C[C@@H]1NC(=O)[C@H](CC(N)=O)NC(=O)[C@H](Cc2ccccc2)NC(=O)[C@H](Cc2ccccc2)NC(=O)[C@H](CCCNC(=N)N)NC(=O)[C@@H](NC(=O)[C@@H](N)Cc2ccc(O)cc2)CSSC[C@@H](C(=O)N[C@@H](Cc2ccc(O)cc2)C(N)=O)NC(=O)[C@H](Cc2ccccc2)NC1=O` (H-YCRFFNAFCY-NH2; disulfide 2-9), the IC50 at Melanocortin receptor 4 [1] amounted to 275 nM; at Melanocortin receptor 3 [5], 11700 nM. The compound also had an EC50 in test [2] of 5120 nM. For the same compound, the Kb on Melanocortin receptor 4 [3] is 158 nM.
